Assay results from different studies.
Each line is one published result; the experiments were not run side by side.
Read-out: cell growth or viability

For `CCOC(=O)c1c(C)nc2ccc(-c3ccc(F)cc3)cc2c1O`, the IC50 was 5 µM (MDA-MB-468; MTT; 48 h).
The IC50 of `C/C(=N\CCNCCNCC/N=C(\C)c1c(O)c2ccccc2oc1=O)c1c(O)c2ccccc2oc1=O` is reported as 4.11 µM (BEAS-2B; MTT; 48 h).
The IC50 of `OCn1cncn1` is reported as over 800 µM (BEAS-2B; MTT; 24 h).
`Fc1ccc2c(-c3nnc(Cc4ccccc4)s3)nn(Cc3ccccc3)c2c1` has an IC50 of 605 µM (human Fibroblast; 48 h).
The IC50 of `OCc1ccc(-c2nn(-c3ccccc3)c3ccccc23)o1` is reported as 4.27 µM (RBE; ATP luminescence).
For `c1ccc(-c2noc(-c3nn(Cc4ccncc4)c4ccccc34)n2)cc1`, the IC50 was 51.4 µM (human Fibroblast; 48 h).
For `OC1CCN(c2ccc(/C=N/NC(=S)Nc3ccc(Cl)cc3)cc2)CC1`, the IC50 was 13.7 µM (BEAS-2B; MTT; 24 h).
For `OCc1ccc(-c2nn(Cc3ccccn3)c3ccccc23)o1`, the IC50 was 0.302 µM (RBE; ATP luminescence).
With `CC(=O)ON=C1C=CC(=C(C#N)c2ccccc2)C=C1` the IC50 was 20.3 µg/mL (human Fibroblast; MTT; 48 h).
For `O=C(O)c1nn(Cc2ccc(Cl)cc2Cl)c2ccccc12`, the IC50 was 259 µM (human Fibroblast; 48 h).
`COc1cccc2c1C(=O)c1c(O)c3c(c(O)c1C2=O)C[C@@](O)(C(=O)CO)C[C@@H]3O[C@H]1C[C@H](N)[C@H](O)[C@H](C)O1` gave an IC50 of 0.0214 µM (RBE; 96 h).
`Cc1nc2ccc(-c3ccc(F)cc3)cc2c(O)c1C(=O)O` has an IC50 of at least 100 µM (MDA-MB-468; MTT; 48 h).
The IC50 of `Cc1noc(-c2nn(Cc3ccc(Cl)cc3Cl)c3ccccc23)n1` is reported as 148 µM (human Fibroblast; 48 h).
The IC50 of `COc1cccc2c1C(=O)c1c(O)c3c(c(O)c1C2=O)C[C@@](O)(C(=O)CO)C[C@@H]3O[C@H]1C[C@H](N)[C@H](O)[C@H](C)O1` is reported as 4.08 µM (BEAS-2B; MTT; 48 h).
For `Cc1sc2c(c1C)C(c1ccc(Cl)cc1)=N[C@@H](CC(=O)NCCCCNC(=O)COc1cccc3c1C(=O)N(C1CCC(=O)NC1=O)C3=O)c1nnc(C)n1-2` (some centres unmarked), the IC50 was over 10 µM (KATO III; CCK-8; 72 h).
The IC50 of `OCc1ccc(-c2nn(Cc3cccnc3)c3cccnc23)o1` is reported as 5.01 µM (RBE; ATP luminescence).
`Cc1nc2ccc(-c3ccc(F)cc3F)cc2c(O)c1C(=O)O` has an IC50 of at least 100 µM (MDA-MB-468; MTT; 48 h).
With `Cc1cccc(C)c1NC(=S)N/N=C/c1ccc(N2CCC(O)CC2)cc1` the IC50 was 12.7 µM (BEAS-2B; MTT; 24 h).
With `c1ccc(Cc2nnc(-c3nn(Cc4ccccc4)c4ccccc34)o2)cc1` the IC50 was 635 µM (human Fibroblast; 48 h).
`C/C(=N\CCNCC/N=C(\C)c1c(O)c2ccccc2oc1=O)c1c(O)c2ccccc2oc1=O` gave an IC50 of 13.3 µM (BEAS-2B; MTT; 48 h).
For `CC(c1ccccc1)n1nc(-c2ccc(CO)o2)c2ccccc21` (centres unmarked), the IC50 was 4.17 µM (RBE; ATP luminescence).
For `Cc1nc2ccc(-c3ccc(OCc4ccccc4)c(F)c3)cc2c(O)c1C(=O)O`, the IC50 was at least 100 µM (MDA-MB-468; MTT; 48 h).
With `Nc1nc2cc(CC[C@H]3C[C@@H](n4ccc5c(N)ncnc54)[C@H](O)[C@@H]3O)ccc2cc1Br` the IC50 was over 100 µM (MDA-MB-435S; CCK-8; 72 h).
`COc1ccc2c(-c3ncc(-c4ccccc4)o3)nn(Cc3ccccc3)c2c1` gave an IC50 of 89.9 µM (human Fibroblast; 48 h).
With `CC(C)CNC(=S)N/N=C/c1ccc(N2CCC(O)CC2)cc1` the IC50 was 10.8 µM (BEAS-2B; MTT; 24 h).
`FC(F)(F)c1ccc(-c2noc(-c3nn(Cc4ccc(Cl)cc4Cl)c4ccccc34)n2)cc1` has an IC50 of 130 µM (human Fibroblast; 48 h).
With `CCOC(=O)c1c(C)nc2ccc(-c3ccc(F)c(F)c3)cc2c1O` the IC50 was 4 µM (MDA-MB-468; MTT; 48 h).
With `COc1cc(Cn2nc(-c3ccc(CO)o3)c3ccccc32)ccn1` the IC50 was 0.38 µM (RBE; ATP luminescence).
The IC50 of `FC(F)(F)c1ccc(-c2nnc(-c3nn(Cc4ccc(Cl)cc4Cl)c4ccccc34)o2)cc1` is reported as 100 µM (human Fibroblast; 48 h).
The IC50 of `OCc1ccc(-c2nn(Cc3cccc(Cl)c3)c3ccccc23)o1` is reported as 1.41 µM (RBE; ATP luminescence).
The IC50 of `Cc1ccc(CNC(=S)N/N=C/c2ccc(N3CCC(O)CC3)cc2)cc1` is reported as 15.9 µM (BEAS-2B; MTT; 24 h).
`CNCc1ccc(-c2nn(Cc3ccccc3)c3ccccc23)o1` has an IC50 of 21.4 µM (RBE; ATP luminescence).
With `OC1CCN(c2ccc(/C=N/NC(=S)Nc3ccccc3)cc2)CC1` the IC50 was 18.9 µM (BEAS-2B; MTT; 24 h).
`COc1ccc(Cn2nc(-c3ccc(CO)o3)c3ccccc32)cc1` has an IC50 of 1.12 µM (RBE; ATP luminescence).
`CN1CCC(NC2CCc3[nH]c4c(C(N)=O)ccc(-c5ccccc5Cl)c4c3C2)CC1` (centres unmarked) gave an IC50 of 0.00146 µM (RBE; 96 h).
